Experimental data: ChEMBL document CHEMBL3244303, “Synthesis of spiro[isobenzofuran-1(3H),4'-piperidines] as potential central nervous system agents. 5. Conformationally mobile analogues derived by furan ring opening” (J Med Chem, 1979)

Tests used:
Mus musculus = test: Antidepressant activity in ip dosed CD1 mouse assessed as inhibition of tetrabenazine methanesulfonate-induced reserpine like behavior administered 30 mins before tetrabenazine methanesulfonate challenge measured after 30 mins; assay type: functional
Procedure, shortened: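 Male CD-1 mice, groups of five, given test compound ip; tetrabenazine methanesulfonate 40 mg/kg ip 30 min later; after a further 30 min mice placed in individual containers and ptosis scored on a three-point scale (eyes closed = 2).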

Transporter = Transporter (Rattus norvegicus, UniProt Q63380); test: Inhibition of NET-mediated norepinephrine uptake in rat brain synaptosomes; assay type: subcellular
Chain of Transporter (Q63380 whole entry): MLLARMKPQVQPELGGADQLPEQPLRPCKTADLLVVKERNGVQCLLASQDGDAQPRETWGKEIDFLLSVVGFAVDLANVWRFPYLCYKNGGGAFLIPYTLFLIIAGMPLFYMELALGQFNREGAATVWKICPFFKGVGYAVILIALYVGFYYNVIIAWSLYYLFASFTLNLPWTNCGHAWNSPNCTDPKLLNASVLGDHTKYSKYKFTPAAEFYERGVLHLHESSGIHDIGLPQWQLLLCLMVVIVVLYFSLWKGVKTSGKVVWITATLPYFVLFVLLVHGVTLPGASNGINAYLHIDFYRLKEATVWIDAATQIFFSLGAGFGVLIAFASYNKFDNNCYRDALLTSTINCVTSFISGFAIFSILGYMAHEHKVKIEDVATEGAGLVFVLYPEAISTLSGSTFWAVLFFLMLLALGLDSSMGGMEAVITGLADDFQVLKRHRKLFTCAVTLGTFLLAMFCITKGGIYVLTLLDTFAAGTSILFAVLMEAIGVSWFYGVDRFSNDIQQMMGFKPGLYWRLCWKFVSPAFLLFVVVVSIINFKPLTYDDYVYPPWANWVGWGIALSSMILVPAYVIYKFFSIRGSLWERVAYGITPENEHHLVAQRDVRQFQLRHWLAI

Br.CN1CCC(c2ccccc2Cc2ccc(F)cc2)CC1
ED50 (Mus musculus): 4.9 mg/kg

Br.COc1ccc(Cc2ccccc2C2CCN(C)CC2)cc1
ED50 (Mus musculus): > 20 mg/kg

CN1CCC(c2ccccc2Cc2ccc(O)cc2)CC1
ED50 (Mus musculus): > 20 mg/kg

Br.c1ccc(CCN2CCC(c3ccccc3Cc3ccccc3)CC2)cc1
ED50 (Mus musculus): 10.8 mg/kg

Br.Fc1ccc(Cc2ccccc2C2CCNCC2)cc1
ED50 (Mus musculus): 1.5 mg/kg

COc1ccc(Cc2ccccc2C2CCNCC2)cc1.Cl
ED50 (Mus musculus): 7.1 mg/kg

Oc1ccc(Cc2ccccc2C2CCNCC2)cc1
ED50 (Mus musculus): 1.2 mg/kg

ON1CCC(c2ccccc2Cc2ccccc2)CC1
ED50 (Mus musculus): 7.3 mg/kg

O=C(Oc1ccccc1)N1CCC(c2ccccc2Cc2ccccc2)CC1
ED50 (Mus musculus): > 20 mg/kg

CN1CCC(O)(c2ccccc2Cc2ccccc2)CC1
ED50 (Mus musculus): 18 mg/kg

CN1CCC(O)(c2cccc(Cc3ccccc3)c2)CC1
ED50 (Mus musculus): > 20 mg/kg

CN1CCC(O)(c2ccc(Cc3ccccc3)cc2)CC1
ED50 (Mus musculus): > 20 mg/kg

COc1ccc(Cc2ccccc2C2(O)CCN(C)CC2)cc1
ED50 (Mus musculus): > 20 mg/kg

Cl.OC1(c2ccccc2Cc2ccccc2)CCN(Cc2ccccc2)CC1
ED50 (Mus musculus): > 20 mg/kg

OC1(c2ccccc2Cc2ccccc2)CCN(CCc2ccccc2)CC1
ED50 (Mus musculus): > 20 mg/kg

CC(=O)OC1(c2ccccc2Cc2ccccc2)CCN(C)CC1.Cl
ED50 (Mus musculus): > 20 mg/kg

CC(=O)OC1(c2cccc(Cc3ccccc3)c2)CCN(C)CC1.Cl
ED50 (Mus musculus): > 20 mg/kg

CC(=O)OC1(c2ccccc2Cc2ccccc2)CCN(Cc2ccccc2)CC1.Cl
ED50 (Mus musculus): > 20 mg/kg

COC1(c2ccccc2Cc2ccccc2)CCN(C)CC1.Cl
ED50 (Mus musculus): > 20 mg/kg

COC1(c2ccccc2Cc2ccccc2)CCNCC1
ED50 (Mus musculus): 7.8 mg/kg

Br.CN1CC=C(c2cccc(Cc3ccccc3)c2)CC1
ED50 (Mus musculus): > 20 mg/kg

Br.CN1CC=C(c2ccc(Cc3ccccc3)cc2)CC1
ED50 (Mus musculus): > 20 mg/kg

Br.COc1ccc(Cc2ccccc2C2=CCN(C)CC2)cc1
ED50 (Mus musculus): > 20 mg/kg

C1=C(c2ccccc2Cc2ccccc2)CCN(Cc2ccccc2)C1.Cl
ED50 (Mus musculus): > 20 mg/kg

C1=C(c2ccccc2Cc2ccccc2)CCN(CCc2ccccc2)C1
ED50 (Mus musculus): > 20 mg/kg

Cl.c1ccc(COC2(c3ccccc3)CCNCC2)cc1
ED50 (Mus musculus): 10.1 mg/kg

Cl.c1ccc(COC2(c3ccccc3)CCN(CC3CC3)CC2)cc1
ED50 (Mus musculus): 6.3 mg/kg

CCOC(=O)N1CCC(OCc2ccccc2)(c2ccccc2)CC1
ED50 (Mus musculus): > 20 mg/kg

CN1CCC(OCc2ccccc2)(c2ccccc2)CC1.Cl
ED50 (Mus musculus): 6.2 mg/kg

c1ccc(CCN2CCC(OCc3ccccc3)(c3ccccc3)CC2)cc1
ED50 (Mus musculus): > 20 mg/kg

c1ccc(C2OC3(CCNCC3)c3ccccc32)cc1 (centres undefined)
IC50 (Transporter): 10 nM

CN(C)CCC=C1c2ccccc2CCc2ccccc21 [AMITRIPTYLINE]
ED50 (Mus musculus): 1.9 mg/kg

CNCCCN1c2ccccc2CCc2ccccc21 [DESIPRAMINE]
ED50 (Mus musculus): 0.8 mg/kg

CN(C)CCCN1c2ccccc2CCc2ccccc21 [IMIPRAMINE]
ED50 (Mus musculus): 1.3 mg/kg
